# Measurements as given in ChEMBL document CHEMBL1141088, “A new pyridazine series of GABAA alpha5 ligands” (J Med Chem, 2005).
# How the values were obtained:
# [1] = molecular target: T1, GABA-A receptor; alpha-1/beta-3/gamma-2 (Homo sapiens, UniProt P14867+P18507+P28472); experiment: Displacement of [3H]-Ro- 15-1788 binding from human recombinant Gamma-aminobutyric acid A receptor alpha-1-beta-3-gamma-2 expressed in mouse fibroblast L(tk-) cells (30 min at 24 degrees C, pH 7.4); assay type: cell-based
# T1 sequence (P14867 whole entry): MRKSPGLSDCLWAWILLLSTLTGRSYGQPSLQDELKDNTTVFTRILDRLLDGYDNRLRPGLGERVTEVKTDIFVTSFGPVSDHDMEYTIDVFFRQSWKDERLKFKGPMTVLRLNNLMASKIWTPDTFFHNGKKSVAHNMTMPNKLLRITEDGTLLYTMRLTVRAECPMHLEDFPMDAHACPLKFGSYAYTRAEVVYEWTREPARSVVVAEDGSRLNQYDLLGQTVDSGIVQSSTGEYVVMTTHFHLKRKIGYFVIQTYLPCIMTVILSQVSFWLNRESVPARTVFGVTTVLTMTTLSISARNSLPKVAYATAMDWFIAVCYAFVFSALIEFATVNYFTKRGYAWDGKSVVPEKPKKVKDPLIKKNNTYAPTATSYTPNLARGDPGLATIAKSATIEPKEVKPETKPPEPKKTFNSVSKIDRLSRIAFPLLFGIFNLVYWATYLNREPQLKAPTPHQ
# T1 sequence (P18507 whole entry): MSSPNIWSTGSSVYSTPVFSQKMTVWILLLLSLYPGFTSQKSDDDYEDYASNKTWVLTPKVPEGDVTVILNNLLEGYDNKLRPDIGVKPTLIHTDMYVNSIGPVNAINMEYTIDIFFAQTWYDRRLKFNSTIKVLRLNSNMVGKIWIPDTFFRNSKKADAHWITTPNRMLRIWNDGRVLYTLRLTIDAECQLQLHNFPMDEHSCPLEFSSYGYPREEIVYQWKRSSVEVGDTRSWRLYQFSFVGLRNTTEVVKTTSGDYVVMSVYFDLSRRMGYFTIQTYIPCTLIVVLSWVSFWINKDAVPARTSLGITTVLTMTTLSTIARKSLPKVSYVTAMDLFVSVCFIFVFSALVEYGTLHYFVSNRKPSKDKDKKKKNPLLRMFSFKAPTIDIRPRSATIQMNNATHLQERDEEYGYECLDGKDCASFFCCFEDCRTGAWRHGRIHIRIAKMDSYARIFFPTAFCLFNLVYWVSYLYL
# T1 sequence (P28472 whole entry): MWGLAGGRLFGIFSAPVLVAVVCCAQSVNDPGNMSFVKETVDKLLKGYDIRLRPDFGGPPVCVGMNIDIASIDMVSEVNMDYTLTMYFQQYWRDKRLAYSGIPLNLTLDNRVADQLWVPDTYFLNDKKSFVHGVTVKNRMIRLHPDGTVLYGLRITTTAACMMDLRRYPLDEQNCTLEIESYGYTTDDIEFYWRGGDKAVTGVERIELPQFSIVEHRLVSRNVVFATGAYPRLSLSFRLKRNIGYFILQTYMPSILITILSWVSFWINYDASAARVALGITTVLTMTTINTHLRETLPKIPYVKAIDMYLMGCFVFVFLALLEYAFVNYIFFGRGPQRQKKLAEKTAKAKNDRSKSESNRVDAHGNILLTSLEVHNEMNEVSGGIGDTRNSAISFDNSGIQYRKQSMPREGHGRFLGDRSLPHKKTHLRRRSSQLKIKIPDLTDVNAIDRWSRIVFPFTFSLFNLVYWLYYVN
# Outline: (§1)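 Membranes from L(tk-) cells stably expressing human α1, α3 or α5 β3γ2 in 50 mM Tris pH 7.4. [3H]Ro15-1788 at 1.8 nM final, 30 min at 24 °C. Nonspecific binding set with 10 µM flunitrazepam, total binding in 0.1% DMSO. Filtration, scintillation counting. Ki is mean ± SEM of ≥3 independent determinations.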
# [2] = molecular target: T2, GABA-A receptor; alpha-5/beta-3/gamma-2 (Homo sapiens, UniProt P18507+P28472+P31644); experiment: Displacement of [3H]-Ro- 15-1788 binding from human recombinant Gamma-aminobutyric acid A receptor alpha-5-beta-3-gamma-2 expressed in mouse fibroblast L(tk-) cells (30 min at 24 degrees C, pH 7.4); assay type: cell-based; outline: as §1
# T2 sequence (P18507 whole entry): T1 sequence (P18507 whole entry)
# T2 sequence (P28472 whole entry): T1 sequence (P28472 whole entry)
# T2 sequence (P31644 whole entry): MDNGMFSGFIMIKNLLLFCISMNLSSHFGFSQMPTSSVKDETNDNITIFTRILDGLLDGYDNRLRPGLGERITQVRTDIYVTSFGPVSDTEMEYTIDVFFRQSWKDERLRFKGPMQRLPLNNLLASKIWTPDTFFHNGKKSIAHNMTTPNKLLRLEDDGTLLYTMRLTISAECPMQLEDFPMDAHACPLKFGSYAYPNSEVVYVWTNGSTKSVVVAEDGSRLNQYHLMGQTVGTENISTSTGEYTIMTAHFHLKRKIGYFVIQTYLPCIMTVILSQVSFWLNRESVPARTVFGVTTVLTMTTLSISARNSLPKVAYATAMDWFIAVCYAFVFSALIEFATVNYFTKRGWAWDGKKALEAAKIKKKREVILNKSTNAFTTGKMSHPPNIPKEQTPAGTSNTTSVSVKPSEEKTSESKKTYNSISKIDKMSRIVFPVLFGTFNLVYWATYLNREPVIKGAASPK
# [3] = molecular target: GABA-A receptor; alpha-5/beta-3/gamma-2 (Homo sapiens) (UniProt P18507+P28472+P31644); experiment: Efficacy at GABAA alpha-5-beta-3-gamma-2 receptor expressed in mouse fibroblast L(tk-) cells measured at 300 nM derived from at least three plates/day screened over a minimum of 2 days; assay type: functional, cell-based
# Outline: (§2)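 FRET membrane-potential (VIPR) assay in L(tk-) cells with receptor expression induced 24 h by 1 µM dexamethasone. Dye-loaded 30 min in low-Cl- HEPES buffer pH 7.4: 4 µM CC2-DMPE, 1 µM DiSBAC2(3), 0.5 mM tartrazine. Basal read 8 s, compound at 300 nM, half-maximal GABA 22 s later, 1 Hz reads. Background-subtracted 460/580 nm ratio, normalized to DMCM as -100%.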
# [4] = molecular target: T3, GABA-A receptor; alpha-3/beta-3/gamma-2 (Homo sapiens) (UniProt P18507+P28472+P34903); experiment: Maximum inhibition of GABA EC20 response at GABA-A receptor alpha-3-beta-3-gamma-2,n=3; assay type: protein-complex assay
# Outline: (§3)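 Whole-cell patch clamp of L(tk-) cells stably expressing human α1, α3 or α5 β3γ2s, perfused with bicarbonate saline pH 7.2, CsCl pipette solution pH 7.3. Drugs applied by double-barrelled pipette; GABA in 5 s pulses at 30 s intervals. Modulation measured against a GABA EC20 set for each cell; curves fitted to a Hill equation.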
# [5] = molecular target: GABA-A receptor; alpha-1/beta-3/gamma-2 (Homo sapiens) (UniProt P14867+P18507+P28472); experiment: Maximum inhibition of GABA EC20 response at GABA-A receptor alpha-1-beta-3-gamma-2, n=4; assay type: protein-complex assay; outline: as §3
# [6] = molecular target: T3, GABA-A receptor; alpha-3/beta-3/gamma-2 (Homo sapiens); experiment: Efficacy at GABAA alpha-3-beta-3-gamma-2 receptor expressed in mouse fibroblast L(tk-) cells measured at 300 nM derived from at least three plates/day screened over a minimum of 2 days; assay type: functional, cell-based; outline: as §2
compound,measurement,setting,value
N#Cc1cccc(-c2cnnc(-c3ccccc3)c2)c1,Ki,[1],7 nM
same,Ki,[2],5.2 nM
same,Efficacy,[3],-32
same,Maximum inhibition,[4],-16%
same,Maximum inhibition,[5],-23%
same,Efficacy,[6],-4
